Entries after “also recorded” stand apart in the source; their conditions may differ.
What was measured:
PLCG1 SH2 domains = biological target: T1, PLCG1 SH2 domains (Homo sapiens, UniProt P19174); test: FP saturation binding, construct not stated; details: result in words
T1 sequence (P19174 550-756 limits assumed): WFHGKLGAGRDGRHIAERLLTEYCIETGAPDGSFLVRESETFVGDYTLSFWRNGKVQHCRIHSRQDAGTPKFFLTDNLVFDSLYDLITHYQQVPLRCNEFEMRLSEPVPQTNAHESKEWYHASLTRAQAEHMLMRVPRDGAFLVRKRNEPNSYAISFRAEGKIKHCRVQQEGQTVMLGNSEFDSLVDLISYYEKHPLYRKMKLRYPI
Outline: (§1)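 Multi-SH2 genes were used as tandem proteins that kept the linker residues. Automated high-throughput FP saturation binding was run against 178 synthetic phosphopeptides from RTK, GAB1 and androgen receptor tyrosine sites. Millipolarization readings were fitted to P_obs = Pmax·[Protein]/(K_D+[Protein]) by least squares regression to give K_D.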

[1] = test system: PIK3R-derived SH2 domains; test: FP saturation binding, domain family; parameters: species or system human; details: FP, result in words
Outline: as §1

SRC SH2 domain = SRC SH2 domain (Homo sapiens, UniProt P12931); test: FP saturation binding; details: result in words
Outline: as §1

RASA1 SH2 domains = biological target: T2, RASA1 SH2 domains (Homo sapiens, UniProt P20936); test: FP saturation binding, construct not stated; details: result in words
T2 sequence (P20936 181-441 limits assumed): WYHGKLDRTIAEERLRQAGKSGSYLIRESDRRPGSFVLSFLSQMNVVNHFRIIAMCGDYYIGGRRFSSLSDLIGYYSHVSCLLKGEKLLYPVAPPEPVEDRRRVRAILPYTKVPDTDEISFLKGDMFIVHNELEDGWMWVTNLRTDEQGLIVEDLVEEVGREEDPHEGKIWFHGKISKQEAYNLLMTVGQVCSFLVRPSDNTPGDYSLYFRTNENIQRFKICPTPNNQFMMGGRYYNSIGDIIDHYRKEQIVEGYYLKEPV
Outline: as §1

PLCG2 SH2 domains = biological target: T3, PLCG2 SH2 domains (Homo sapiens, UniProt P16885); test: FP saturation binding, construct not stated; details: result in words
T3 sequence (P16885 532-735 limits assumed): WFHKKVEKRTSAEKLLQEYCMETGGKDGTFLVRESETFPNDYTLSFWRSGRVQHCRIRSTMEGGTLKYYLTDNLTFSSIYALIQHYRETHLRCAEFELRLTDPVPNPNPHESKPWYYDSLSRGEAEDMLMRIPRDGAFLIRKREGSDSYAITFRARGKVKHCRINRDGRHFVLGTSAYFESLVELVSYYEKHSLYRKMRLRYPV
Outline: as §1

[2] = test system: c-Src family kinase SH2 domains; test: FP saturation binding, domain family; parameters: species or system human; details: result in words
Outline: as §1

[3] = biological target: PIK3R3 (C-terminal domain), PIK3R3.C (Homo sapiens, UniProt Q92569); test: FP saturation binding; details: result in words
Outline: as §1

[4] = biological target: PLCG1 (NC tandem domain), PLCG1.NC (Homo sapiens, UniProt P19174); test: FP saturation binding; details: result in words
Outline: as §1

[5] = test system: 93 SH2 domains and 2 phosphotyrosine binding (PTB) domains; test: High throughput FP, whole domain panel; parameters: species or system human; details: result in words
Outline: as §1

Row | Substance | recruitment of PLCG1 SH2 domains (PLCG1 SH2 domains) | recruitment of PIK3R (PI3KR) SH2 domains [1] | interaction with SRC SH2 domain (SRC SH2 domain) | recruitment of RASA1 SH2 domains (RASA1 SH2 domains) | recruitment of PLCG2 SH2 domains (PLCG2 SH2 domains) | recruitment of c-Src family kinase SH2 domains [2] | recruitment of PIK3R3 (C-terminal domain) [3] | recruitment of PLCG1 (NC tandem domain) [4] | recruitment across the SH2 domain panel [5]
1 | QSRDXYNFPLALd [AR Tyr(P)-362] | interacted; also recorded: recruitment sites | interacted; also recorded: relatively high affinity | interacted | interacted | recruitment sites | – | – | – | –
2 | YSGPXGDMRLETd [AR Tyr(P)-534] | – | – | – | – | – | did not recruit | did recruit | did recruit | interacted with few SH2 domains

Source: PMC4083110 (Molecular & Cellular Proteomics : MCP, 2014)
